Laboratory results published in paper PMC10966424 (Experimental and Therapeutic Medicine, 2024).

Key:
[1] = test system: NO production in LPS-stimulated RAW 264.7 cells; experiment: LPS-stimulated NO production; format: cell-based, murine; conditions: Mus musculus, RAW264.7, 24 h, read-out: IC50 of NO, LPS (0.1 µg/ml)-stimulated RAW 264.7 cells, 24 h
Method in brief: (§1)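 Macrophages are grown in DMEM with 10% FBS at 37 °C and 5% CO2, seeded at 1x10^5 cells/well and cultured for 24 h. They are pretreated with test compound for 1 h, then given LPS for 24 h (RAW 264.7: 0.1 µg/ml; DH82: 2 µg/ml). Medium NO is measured by Griess reagent against a standard curve; supernatant PGE2 is measured by ELISA. Done at least in triplicate.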

[2] = MTT cell viability, DH82 macrophages; format: cell-based, canine; conditions: dog
Method in brief: (§2)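 Cells are seeded at 1x10^5 cells/well, cultured for 24 h, then exposed to test compound at various concentrations for a further 24 h. MTT is added, formazan is dissolved in DMSO and absorbance is read at 570 nm. The tabulated viability is at 200 µM. Done at least in triplicate.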

[3] = MTT cell viability, RAW 264.7 macrophages; format: cell-based, murine; conditions: mouse
Method in brief: as §2

[4] = test system: PGE2 production in LPS-stimulated RAW 264.7 cells; experiment: LPS-stimulated PGE2 production; format: cell-based, murine; conditions: Mus musculus, RAW264.7, 24 h, read-out: IC50 of PGE2, LPS (0.1 µg/ml)-stimulated RAW 264.7 cells, 24 h
Method in brief: as §1

[5] = test system: Mycobacterium tuberculosis; conditions: at low concentrations; cited from earlier work
COX-2 [6] = experiment: Western blot COX-2 protein expression, RAW 264.7; format: cell-based, murine; conditions: LPS-stimulated RAW 264.7; compared with nialamide
Method in brief: (§3)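 Cells (2x10^5/well) are cultured for 24 h and pretreated with test compound for 1 h. LPS follows for 24 h (RAW 264.7: 0.1 µg/ml; DH82: 2 µg/ml). RIPA lysates (40 µg protein, BCA-quantified) are run on 10% SDS-PAGE and transferred to PVDF. Membranes are blocked in 5% milk, probed overnight at 4 °C with anti-iNOS and anti-COX-2 (1:1,000; canine-specific antibodies for DH82), then HRP secondary (1:3,000) for 2 h. Detection is ECL; densitometry uses GAPDH as the internal control; n=3.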

IL-6 = experiment: LPS-stimulated IL-6 production; format: cell-based, murine; conditions: LPS-stimulated RAW 264.7; compared with nialamide
Method in brief: (§4)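 Seeding is 1x10^5 cells/well in DMEM with 10% FBS, followed by 24 h culture. Cells receive test compound for 1 h before LPS stimulation for 24 h (RAW 264.7: 0.1 µg/ml LPS; DH82: 2 µg/ml LPS). TNF-α, IL-6 and IL-10 in the culture medium are quantified by ELISA kits; n=3.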

[7] = test system: ROS production in LPS-activated RAW 264.7 macrophages; experiment: Intracellular ROS; format: cell-based, murine; conditions: LPS 0.1 µg/ml, 50 to 200 µM, DCFH-DA
iNOS [8] = experiment: Western blot iNOS protein expression, DH82; format: cell-based, canine; conditions: LPS-stimulated DH82; compared with nialamide
Method in brief: as §3

TNF-α = experiment: LPS-stimulated TNF-α production; format: cell-based, murine; conditions: LPS-stimulated RAW 264.7; compared with nialamide
Method in brief: as §4

COX-2 [9] = experiment: Western blot COX-2 protein expression, DH82; format: cell-based, canine; conditions: LPS-stimulated DH82; compared with nialamide
Method in brief: as §3

NF-κB = experiment: Western blot NF-κB phosphorylation, RAW 264.7; format: cell-based, murine; conditions: RAW 264.7 cells
Method in brief: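 RAW 264.7 cells (2x10^5/well) are pretreated with test compound for 1 h, then stimulated with 0.1 µg/ml LPS for 24 h. RIPA lysates (40 µg) are separated on 10% SDS-PAGE and blotted to PVDF. Blots are probed overnight at 4 °C with anti-p-p65, p65, p-IκB and IκB (1:1,000), followed by HRP secondary and ECL detection. GAPDH is the loading control; three independent experiments.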

IL-10 = experiment: LPS-stimulated IL-10 production; format: cell-based, murine; conditions: LPS-stimulated RAW 264.7; compared with nialamide
Method in brief: as §4

ABTS+ radical scavenging = conditions: compared with parent nialamide
Method in brief: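 ABTS radical cation formed by mixing 7 mM ABTS in ethanol with 2.4 mM potassium persulfate and holding it in the dark at 25 °C for 24 h. The solution is added to test compound at several concentrations, mixed for 30 sec, then incubated for 30 min at 25 °C. Scavenging % = [1-(A2/A1)]x100, where A1 is the blank without sample. (+)-Catechin is the positive control; n=3.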

DPPH radical scavenging = conditions: compared with parent nialamide; 50 to 200 µM
Method in brief: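 DPPH (200 µM in EtOH) is mixed 1:2 by volume with test compound solutions (50 to 200 µM in 70% EtOH). The mixture is incubated at 30 °C in the dark for 15 min, and the drop in absorbance at 517 nm is read. Scavenging % = [1-(A2/A1)]x100, where A1 is the blank without sample. (+)-Catechin is the positive control; n=3.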

iNOS [10] = experiment: Western blot iNOS protein expression, RAW 264.7; format: cell-based, murine; conditions: LPS-stimulated RAW 264.7; compared with nialamide
Method in brief: as §3

Molecule COCCC(=O)NCc1ccccc1 [Compound 4, 3-methoxy-N-benzylpropanamide] has an IC50 [1] of 178 ± 2 µM, a viability at 24 h, 200 µM [2] of 97.6 ± 1.1% and a viability at 24 h, 200 µM [3] of 102 ± 2.2%. For the same molecule, the IC50 [4] was 161 ± 2 µM.

In the case of O=C(CCNNC(=O)c1ccncc1)NCc1ccccc1 [Compound 1, nialamide, reference compound], the IC50 [1] is listed as greater than 200 µM, the “inhibition of Mycobacterium tuberculosis” value [5] is listed as “effectively inhibits” and the viability at 24 h, 200 µM [2] is listed as 99.9 ± 1.2%. It also gave a viability at 24 h, 200 µM [3] of 102 ± 2.3% and an IC50 [4] greater than 200 µM.

In the case of O=C(CCO)NCc1ccccc1 [Compound 5, 3-hydroxy-N-benzylpropanamide], the COX-2 protein expression (COX-2 [6]) is reported as “significant dose-dependent suppression”, the IL-6 production (IL-6) is reported as “potent dose-dependent suppression” and the ROS production [7] is reported as “effectively suppress ROS production in a dose-dependent manner”. For the same molecule, the iNOS protein expression (iNOS [8]) was “significant dose-dependent suppression”, the TNF-α production (TNF-α) was “potent dose-dependent suppression” and the COX-2 protein expression (COX-2 [9]) was “significant dose-dependent suppression”. The IC50 [1] was 63.5 ± 0.8 µM, the “LPS-stimulated phosphorylation of NF-κB” value (NF-κB) was “dose-dependent inhibition” and the viability at 24 h, 200 µM [2] was 97.2 ± 1%. For the same molecule, the viability at 24 h, 200 µM [3] was 99.9 ± 2.2%, the IL-10 production (IL-10) was “potent dose-dependent suppression” and the “ABTS+ scavenging activity” value (ABTS+ radical scavenging) was “enhancement”. The “DPPH radical scavenging activity” value (DPPH radical scavenging) was “enhancement”, the IC50 [4] was 55.4 ± 0.7 µM and the iNOS protein expression (iNOS [10]) was “significant dose-dependent suppression”.

NC(=O)c1ccncc1 [Compound 7, isonicotinamide] gave an IC50 [1] greater than 200 µM, a viability at 24 h, 200 µM [2] of 98.4 ± 1.2% and a viability at 24 h, 200 µM [3] of 101 ± 1.9%. For the same molecule, the IC50 [4] was greater than 200 µM.

NCCC(=O)NCc1ccccc1 [Compound 3, 3-amino-N-benzylpropanamide] gave an IC50 [1] of 170 ± 1.9 µM, a viability at 24 h, 200 µM [2] of 99.7 ± 1.2% and a viability at 24 h, 200 µM [3] of 102 ± 2%. The IC50 [4] was 155 ± 1.9 µM.
